According to ChEMBL document CHEMBL4138059, “Novel bivalent securinine mimetics as topoisomerase I inhibitors” (Medchemcomm, 2017):
Calls of active or inactive are those of the source. The rule behind the calls is not given here.

Assays:
[1] = biological target: T1, Topoisomerase I (Bos taurus) (UniProt Q2HPH0); test: (§1) Inhibition of calf thymus topoisomerase 1 assessed as suppression of relaxation of supercoiled pBR322 DNA at 100 uM incubated for 0.5 hrs by bromophenol blue and xylene cyanol FF staining based electrophoresis method
T1 sequence (whole entry): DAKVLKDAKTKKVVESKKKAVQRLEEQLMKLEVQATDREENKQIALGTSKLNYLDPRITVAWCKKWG
Procedure, shortened: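 Calf thymus Topo I with supercoiled pBR322 DNA and 100 μM compound, 37 °C for 0.5 h. Stopped with dye solution (bromophenol blue, xylene cyanol FF, glycerol). 1% agarose, 0.66 h in 1× TAE, then 5 μg mL-1 EB staining 0.5 h and UV imaging. Inhibition judged from supercoiled DNA remaining; camptothecin as control.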

[2] = biological target: T1, Topoisomerase I (Bos taurus); test: as §1, with “Potency index, ratio of enzyme inhibition of securinine to enzyme inhibition of test compound for inhibition” for “Inhibition”
[3] = biological target: T1, Topoisomerase I (Bos taurus); test: Inhibition of calf thymus topoisomerase 1 assessed as reduction in topo1/DNA complex formation at 50 to 400 uM pre-incubated for 0.33 hrs before addition of supercoiled pBR322 DNA substrate by EMSA
Procedure, shortened: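 BSA added to Topo I buffer, then four units calf thymus Topo I and compound (50, 100, 200 or 400 μM), standing 0.33 h. 0.1 μg pBR322 DNA added, 37 °C for 0.5 h. Electrophoresis at 1 V cm-1, 4 °C, 8 h on 1% gel containing EB; bands under UV.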

[4] = biological target: T1, Topoisomerase I (Bos taurus); test: Inhibition of calf thymus topoisomerase 1 assessed as increase in nicked DNA at 10 uM using supercoiled pBR322 DNA incubated for 0.5 hrs by ethidium bromide staining based DNA-cleavage assay
[5] = system: DNA topoisomerase I (Bos taurus); test: Induction of DNA intercalation assessed as reduction in topoisomerase 1-mediated DNA relaxation at 100 uM using supercoiled pBR322 DNA incubated for 0.5 hrs in presence of calf thymus topoisomerase 1 by electrophoresis method
[6] = biological target: T1, Topoisomerase I (Bos taurus); test: Inhibition of calf thymus topoisomerase 1 assessed as increase in nicked DNA at 50 uM using supercoiled pBR322 DNA incubated for 0.5 hrs by ethidium bromide staining based DNA-cleavage assay
Procedure, shortened: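 Reaction: 20 units Topo I, 0.5 μg supercoiled pBR322 DNA, 50 or 100 μM compound in 40 μL Topo I buffer, 37 °C for 0.5 h. Terminated with 1% SDS, proteinase K 0.8 mg mL-1 at 50 °C for 10 min. Electrophoresis 60 V, 25 °C, 0.5 h, EB soak 0.5 μg mL-1, second run 0.5 h. Read-out: nicked versus other band intensities, UV.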

| SMILES | inhibition [1] | Ratio [2] | inhibition [3] | inhibition [4] | Activity [5] | inhibition [6] |
| --- | --- | --- | --- | --- | --- | --- |
| CCCN(C(=O)c1cccc(C(=O)N(CCC)[C@H]2CC3=CC(=O)O[C@@]34C[C@@H]2N2CCCCC24)c1)C1CC2=CC(=O)O[C@@]23C[C@@H]1N1CCCC[C@@H]13 (single isomer, unassigned) | Active | 3 | Dose-dependent effect | Active | inactive | – |
| CCCN(C(=O)CCCCC(=O)N(CCC)[C@H]1CC2=CC(=O)O[C@@]23C[C@@H]1N1CCCC[C@@H]13)[C@@H]1CC2=CC(=O)O[C@@]23C[C@@H]1N1CCCC[C@@H]13 | Active | – | – | inactive | – | inactive |
| CCCN(C(=O)[C@H]1CCC[C@@H](C(=O)N(CCC)[C@H]2CC3=CC(=O)O[C@@]34C[C@@H]2N2CCCC[C@@H]24)C1)[C@@H]1CC2=CC(=O)O[C@@]23C[C@@H]1N1CCCC[C@@H]13 | Active | – | – | inactive | – | inactive |
| CCCN(C(=O)Cc1cccc(CC(=O)N(CCC)[C@H]2CC3=CC(=O)O[C@@]34C[C@@H]2N2CCCCC24)c1)C1CC2=CC(=O)O[C@@]23C[C@@H]1N1CCCCC13 (single isomer, unassigned) | Active | – | – | – | inactive | – |
| CCCN(C(=O)c1ccccc1C(=O)N(CCC)[C@H]1CC2=CC(=O)O[C@@]23C[C@@H]1N1CCCCC13)C1CC2=CC(=O)O[C@@]23C[C@@H]1N1CCCC[C@@H]13 (single isomer, unassigned) | Active | – | – | – | inactive | – |
| CCCN(C(=O)CCCC(=O)N(CCC)[C@H]1CC2=CC(=O)O[C@@]23C[C@@H]1N1CCCC[C@@H]13)[C@@H]1CC2=CC(=O)O[C@@]23C[C@@H]1N1CCCC[C@@H]13 | Active | – | – | – | – | – |
| CCCN(C(=O)c1ccccc1)[C@H]1CC2=CC(=O)O[C@@]23C[C@@H]1N1CCCC[C@@H]13 | Active | – | – | inactive | – | inactive |
| O=C1C=C2C=C[C@@H]3C[C@@]2(O1)[C@H]1CCCCN31 | Active | – | – | – | – | – |
| CC[C@@]1(O)C(=O)OCc2c1cc1n(c2=O)Cc2cc3ccccc3nc2-1 | Active | – | – | Active | – | Active |
| CCCN(C(=O)c1ccc(C(=O)N(CCC)[C@H]2CC3=CC(=O)O[C@@]34C[C@@H]2N2CCCCC24)cc1)C1CC2=CC(=O)O[C@@]23C[C@@H]1N1CCCC[C@@H]13 (single isomer, unassigned) | Active | – | – | – | inactive | – |
| CCCN(C(=O)[C@H]1CCCC[C@H]1C(=O)N(CCC)[C@H]1CC2=CC(=O)O[C@@]23C[C@@H]1N1CCCC[C@@H]13)[C@@H]1CC2=CC(=O)O[C@@]23C[C@@H]1N1CCCC[C@@H]13 | Active | – | – | – | – | – |
| CCCN(C(=O)Cc1ccccc1CC(=O)N(CCC)[C@H]1CC2=CC(=O)O[C@@]23C[C@@H]1N1CCCC[C@@H]13)[C@@H]1CC2=CC(=O)O[C@@]23C[C@@H]1N1CCCC[C@@H]13 | Active | – | – | – | inactive | – |
| CCCN(C(=O)Cc1ccc(CC(=O)N(CCC)[C@H]2CC3=CC(=O)O[C@@]34C[C@@H]2N2CCCC[C@@H]24)cc1)[C@@H]1CC2=CC(=O)O[C@@]23C[C@@H]1N1CCCC[C@@H]13 | Active | – | – | – | inactive | – |
| CCCN(C(=O)[C@H]1CC[C@H](C(=O)N(CCC)[C@H]2CC3=CC(=O)O[C@@]34C[C@@H]2N2CCCC[C@@H]24)CC1)[C@@H]1CC2=CC(=O)O[C@@]23C[C@@H]1N1CCCC[C@@H]13 | Active | – | – | – | – | – |
